Data on 1 compound can be found in ChEMBL document CHEMBL4350961, “Discovery of Pyrrolo[3,2- d]pyrimidin-4-one Derivatives as a New Class of Potent and Cell-Active Inhibitors of P300/CBP-Associated Factor Bromodomain” (J Med Chem, 2019).

Activity calls are given as the source filed them. No cut-off for these calls is given here.

In data set [1] the target is Vascular endothelial growth factor receptor 2 (Homo sapiens) (UniProt P35968). Nature of the data set: Inhibition of recombinant human KDR (790 to end residues) at 10 uM using myelin basic protein substrate measured after 40 mins in presence of [gamma33P]ATP by scintillation counting method.
Data set [2] concerns the target Homeodomain-interacting protein kinase 4 (Homo sapiens) (UniProt Q8NE63). Nature of the data set: Inhibition of recombinant full-length human HIPK4 at 10 uM using RRRFRPASPLRGPPK as substrate measured after 40 mins in presence of [gamma33P]ATP by scintillation counting method.
Data set [3] concerns the target Protein-tyrosine kinase 2-beta (Homo sapiens) (UniProt Q14289). Description: Inhibition of recombinant full-length human Pyk2 at 10 uM using poly(Glu, Tyr) 4:1 as substrate measured after 40 mins in presence of [gamma33P]ATP by scintillation counting method.
The target in data set [4] is Serine/threonine-protein kinase haspin (Homo sapiens) (UniProt Q8TF76). Nature of the data set: Inhibition of recombinant human haspin (471 to end residues) at 10 uM using RARTLSFAEPG as substrate measured after 40 mins in presence of [gamma33P]ATP by scintillation counting method.
Data set [5] deals with RAC-gamma serine/threonine-protein kinase (Homo sapiens), Q9Y243 [S472D]. Description: Inhibition of recombinant full-length human PKBgamma S472D mutant (117 to end residues) at 10 uM using GRPRTSSFAEGKK as substrate measured after 40 mins in presence of [gamma33P]ATP by scintillation counting method.
Data set [6] concerns the target Insulin-like growth factor 1 receptor (Homo sapiens) (UniProt P08069). Nature of the data set: Inhibition of recombinant human activated IGF1R (959 to end residues) at 10 uM using KKKSPGEYVNIEFG as substrate measured after 40 mins in presence of [gamma33P]ATP by scintillation counting method.
Data set [7] deals with Tyrosine-protein kinase Lck (Homo sapiens) (UniProt P06239). Description: Inhibition of recombinant full-length human activated Lck at 10 uM using KVEKIGEGTYGVVYK as substrate measured after 40 mins in presence of [gamma33P]ATP by scintillation counting method.
The target of data set [8] is Ephrin type-A receptor 8 (Homo sapiens) (UniProt P29322). Description: Inhibition of recombinant human EphA8 (615 to 911 residues) at 10 uM using KTFCGTPEYLAPEVRREPRILSEEEQEMFRDFDYIADWC as substrate measured after 40 mins in presence of [gamma33P]ATP by scintillation counting method.
Data set [9] addresses Tyrosine-protein kinase Lck (Homo sapiens) (UniProt P06239). Description: Inhibition of recombinant full-length human Lck at 10 uM using KVEKIGEGTYGVV as substrate measured after 40 mins in presence of [gamma33P]ATP by scintillation counting method.
Data set [10] relates to Serine/threonine-protein kinase B-raf (Homo sapiens), P15056 [V600E]. Nature of the data set: Inhibition of recombinant human BRAF V599E mutant (416 to end residues) at 10 uM using myelin basic protein as substrate measured after 40 mins in presence of [gamma33P]ATP by scintillation counting method.
The target in data set [11] is Mitogen-activated protein kinase kinase kinase kinase 1 (Homo sapiens) (UniProt Q92918). Nature of the data set: Inhibition of recombinant human HPK1 (1 to 346 residues) at 10 uM using myelin basic protein as substrate measured after 40 mins in presence of [gamma33P]ATP by scintillation counting method.
The target in data set [12] is Mitogen-activated protein kinase 14 (Homo sapiens) (UniProt Q16539). Description: Inhibition of recombinant full-length human SAPK2a at 10 uM using myelin basic protein as substrate measured after 40 mins in presence of [gamma33P]ATP by scintillation counting method.
The subject of data set [13] is PI3-kinase p110-alpha/p85-alpha (Homo sapiens), P27986+P42336 [E542K]. Description: Inhibition of recombinant full-length human PI3K p110alpha/p85alpha E542K mutant at 10 uM using phosphatidylinositol-4, 5-bisphosphate as substrate measured after 40 mins by fluorescence assay. Type of data set: protein-complex assay.
The target in data set [14] is Receptor-interacting serine/threonine-protein kinase 2 (Homo sapiens) (UniProt O43353). Nature of the data set: Inhibition of human RIPK2 (1 to 299 residues) using myelin basic protein as substrate measured after 120 mins in presence of [gamma33P]ATP by scintillation counting method. The gist of the method:
(§1)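 Kinase panel of 422 kinases screened by Eurofins KinaseProfiler at a single test-compound concentration of 10 µM.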

Data set [15] is described as follows: Cmax in Sprague-Dawley rat at 10 mg/kg, po administered via gavage by LC-MS/MS analysis. The note with it: in vivo. More on the design: dose 10 mg/kg, route oral. Type of data set: ADME, organism-based. The gist of the method:
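Serial jugular-vein blood taken at set times, spun to plasma at 4 ℃, stored at -80 °C. Plasma extracted with acetonitrile containing internal standard, quantified by LC-MS/MS; noncompartmental fit.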

Data set [16] deals with Serine/threonine-protein kinase 10 (Homo sapiens) (UniProt O94804). Nature of the data set: Inhibition of recombinant human LOK (1 to 348 residues) at 10 uM using RLGRDKYKTLRQIRQ as substrate measured after 40 mins in presence of [gamma33P]ATP by scintillation counting method.
The target in data set [17] is Mitogen-activated protein kinase kinase kinase kinase 5 (Homo sapiens) (UniProt Q9Y4K4). Nature of the data set: Inhibition of recombinant full-length human MAP4K5 at 10 uM using myelin basic protein as substrate measured after 40 mins in presence of [gamma33P]ATP by scintillation counting method.
A short description of data set [18]: Half life in Sprague-Dawley rat at 10 mg/kg, po administered via gavage by LC-MS/MS analysis. Particulars: in vivo. Type of data set: ADME, organism-based. The method in brief:
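Male Sprague-Dawley rats, 6–8 weeks old, given a single 10 mg/kg dose by oral gavage (vehicle 2.5% ethanol, 2.5% tween-80 in saline, pH 7.0). Serial jugular blood samples taken and centrifuged to plasma. Plasma protein-precipitated with acetonitrile containing internal standard, then analysed by LC-MS/MS. Noncompartmental fit gave T1/2.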

Data set [19] has as its target Transcription initiation factor TFIID subunit 1-like (Homo sapiens) (UniProt Q8IZX4). Description: Binding affinity to human partial length TAF1L bromodomain 2 (Q1523 to D1654 residues) expressed in bacterial expression system at 1 uM by BROMOscan assay. The method in brief: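 BROMOscan bromodomain cross-screen run by an outside service, compound at 1 µM against 32 recombinant bromodomains. Binding given as percent of control.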

The target of data set [20] is Serine/threonine-protein kinase DCLK2 (Homo sapiens) (UniProt Q8N568). Nature of the data set: Inhibition of recombinant human DCAMKL2 (376 to end residues) at 10 uM using KKLNRTLSFAEPG as substrate measured after 40 mins in presence of [gamma33P]ATP by scintillation counting method.
Data set [21] concerns the target Casein kinase II subunit alpha (Homo sapiens) (UniProt P68400). Nature of the data set: Inhibition of recombinant full length human CK2alpha1 at 10 uM using RRRDDDSDDD as substrate measured after 40 mins in presence of [gamma33P]ATP by scintillation counting method.
Data set [22] concerns the target Proto-oncogene tyrosine-protein kinase receptor Ret (Homo sapiens) (UniProt P07949). Description: Inhibition of human Ret (658 to end residues) using KKKSPGEYVNIEFG as substrate measured after 40 mins in presence of [gamma33P]ATP by scintillation counting method. The gist of the method:
as §1

The target of data set [23] is Casein kinase I (Homo sapiens) (UniProt Q9HCP0+P78368+P48730+P49674+P48729). Description: Inhibition of CK1 (unknown origin) at 10 uM. The class given is protein assay. The gist of the method:
as §1

Tyrosine-protein kinase Lck (Homo sapiens), sequence (P06239 2-509 limits assumed): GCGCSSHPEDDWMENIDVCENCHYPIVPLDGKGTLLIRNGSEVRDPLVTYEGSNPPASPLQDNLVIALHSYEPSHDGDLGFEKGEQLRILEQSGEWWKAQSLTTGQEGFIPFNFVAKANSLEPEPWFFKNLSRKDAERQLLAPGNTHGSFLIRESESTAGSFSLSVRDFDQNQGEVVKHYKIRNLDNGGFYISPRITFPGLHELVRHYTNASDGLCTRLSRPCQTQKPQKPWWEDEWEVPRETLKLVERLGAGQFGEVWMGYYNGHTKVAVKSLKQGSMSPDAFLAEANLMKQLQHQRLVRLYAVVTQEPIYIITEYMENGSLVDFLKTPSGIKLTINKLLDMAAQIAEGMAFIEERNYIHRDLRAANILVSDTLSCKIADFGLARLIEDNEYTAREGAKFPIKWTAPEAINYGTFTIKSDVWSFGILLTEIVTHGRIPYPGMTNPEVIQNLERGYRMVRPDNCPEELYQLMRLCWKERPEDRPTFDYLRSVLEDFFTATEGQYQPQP
Mitogen-activated protein kinase 14 (Homo sapiens), sequence (Q16539 whole entry): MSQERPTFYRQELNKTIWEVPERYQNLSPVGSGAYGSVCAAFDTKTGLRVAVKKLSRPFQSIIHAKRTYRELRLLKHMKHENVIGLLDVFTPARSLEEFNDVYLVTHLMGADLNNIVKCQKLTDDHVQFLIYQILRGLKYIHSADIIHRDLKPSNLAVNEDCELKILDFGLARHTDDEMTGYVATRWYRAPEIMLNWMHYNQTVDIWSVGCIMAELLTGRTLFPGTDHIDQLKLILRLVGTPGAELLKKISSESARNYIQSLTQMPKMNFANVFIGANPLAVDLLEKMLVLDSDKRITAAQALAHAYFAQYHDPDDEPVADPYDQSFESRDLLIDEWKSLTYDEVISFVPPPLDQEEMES
Homeodomain-interacting protein kinase 4 (Homo sapiens), sequence (Q8NE63 whole entry): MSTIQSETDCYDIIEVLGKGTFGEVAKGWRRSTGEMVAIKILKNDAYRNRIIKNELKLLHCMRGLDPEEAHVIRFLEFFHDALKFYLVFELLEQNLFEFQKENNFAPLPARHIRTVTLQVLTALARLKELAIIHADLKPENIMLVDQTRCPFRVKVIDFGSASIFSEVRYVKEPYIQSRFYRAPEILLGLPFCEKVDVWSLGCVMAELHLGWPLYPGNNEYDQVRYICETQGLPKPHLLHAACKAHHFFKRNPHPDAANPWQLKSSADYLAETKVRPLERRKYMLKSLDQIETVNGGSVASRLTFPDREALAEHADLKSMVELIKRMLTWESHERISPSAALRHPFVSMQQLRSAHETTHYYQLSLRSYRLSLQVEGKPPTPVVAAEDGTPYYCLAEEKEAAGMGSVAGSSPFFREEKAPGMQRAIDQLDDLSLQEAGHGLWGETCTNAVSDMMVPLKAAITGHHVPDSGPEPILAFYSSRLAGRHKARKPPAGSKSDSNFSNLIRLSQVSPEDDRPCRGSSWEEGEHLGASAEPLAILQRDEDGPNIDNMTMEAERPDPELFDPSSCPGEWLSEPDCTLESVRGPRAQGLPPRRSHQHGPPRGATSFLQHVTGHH
Receptor-interacting serine/threonine-protein kinase 2 (Homo sapiens), sequence (O43353 whole entry, the tested form may be a part): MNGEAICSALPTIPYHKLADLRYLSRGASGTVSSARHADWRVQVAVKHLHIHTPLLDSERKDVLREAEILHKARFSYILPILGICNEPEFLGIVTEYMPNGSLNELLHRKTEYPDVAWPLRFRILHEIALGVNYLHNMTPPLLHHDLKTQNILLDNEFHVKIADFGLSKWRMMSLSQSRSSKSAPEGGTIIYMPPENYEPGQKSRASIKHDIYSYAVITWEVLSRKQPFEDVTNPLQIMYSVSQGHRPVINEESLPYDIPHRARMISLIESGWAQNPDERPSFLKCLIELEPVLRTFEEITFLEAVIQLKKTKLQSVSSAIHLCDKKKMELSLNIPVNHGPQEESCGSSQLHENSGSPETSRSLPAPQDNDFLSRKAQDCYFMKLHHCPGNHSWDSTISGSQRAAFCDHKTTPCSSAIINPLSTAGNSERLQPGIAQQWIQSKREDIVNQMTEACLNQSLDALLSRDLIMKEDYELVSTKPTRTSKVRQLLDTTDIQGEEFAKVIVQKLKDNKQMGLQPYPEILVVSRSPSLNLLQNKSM
Serine/threonine-protein kinase 10 (Homo sapiens), sequence (O94804 whole entry, looked up, the tested form may be a part): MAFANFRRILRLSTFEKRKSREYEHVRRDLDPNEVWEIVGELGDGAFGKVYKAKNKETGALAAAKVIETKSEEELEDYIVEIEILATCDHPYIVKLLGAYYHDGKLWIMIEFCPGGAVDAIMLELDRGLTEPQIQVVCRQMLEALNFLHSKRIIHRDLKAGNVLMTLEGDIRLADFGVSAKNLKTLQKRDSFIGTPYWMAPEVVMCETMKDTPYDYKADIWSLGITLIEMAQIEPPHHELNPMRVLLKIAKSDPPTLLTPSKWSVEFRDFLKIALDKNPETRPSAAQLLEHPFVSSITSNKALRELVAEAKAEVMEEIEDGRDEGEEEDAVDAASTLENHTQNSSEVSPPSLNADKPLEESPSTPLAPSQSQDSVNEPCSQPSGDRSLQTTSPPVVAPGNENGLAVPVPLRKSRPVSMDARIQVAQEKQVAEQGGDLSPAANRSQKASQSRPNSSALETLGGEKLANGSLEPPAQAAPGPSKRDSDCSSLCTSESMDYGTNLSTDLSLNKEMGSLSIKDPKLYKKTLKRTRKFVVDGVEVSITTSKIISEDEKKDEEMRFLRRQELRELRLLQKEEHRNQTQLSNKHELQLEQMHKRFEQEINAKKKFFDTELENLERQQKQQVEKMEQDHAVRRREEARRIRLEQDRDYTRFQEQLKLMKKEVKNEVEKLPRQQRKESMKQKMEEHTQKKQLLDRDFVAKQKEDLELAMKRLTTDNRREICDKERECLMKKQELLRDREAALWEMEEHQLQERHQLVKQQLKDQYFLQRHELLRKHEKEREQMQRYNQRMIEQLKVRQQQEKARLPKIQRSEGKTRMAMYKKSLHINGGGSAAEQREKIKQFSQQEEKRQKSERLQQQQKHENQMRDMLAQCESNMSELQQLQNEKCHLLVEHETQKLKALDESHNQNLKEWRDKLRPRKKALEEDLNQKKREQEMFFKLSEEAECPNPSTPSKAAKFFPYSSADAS
Serine/threonine-protein kinase DCLK2 (Homo sapiens), sequence (Q8N568 whole entry): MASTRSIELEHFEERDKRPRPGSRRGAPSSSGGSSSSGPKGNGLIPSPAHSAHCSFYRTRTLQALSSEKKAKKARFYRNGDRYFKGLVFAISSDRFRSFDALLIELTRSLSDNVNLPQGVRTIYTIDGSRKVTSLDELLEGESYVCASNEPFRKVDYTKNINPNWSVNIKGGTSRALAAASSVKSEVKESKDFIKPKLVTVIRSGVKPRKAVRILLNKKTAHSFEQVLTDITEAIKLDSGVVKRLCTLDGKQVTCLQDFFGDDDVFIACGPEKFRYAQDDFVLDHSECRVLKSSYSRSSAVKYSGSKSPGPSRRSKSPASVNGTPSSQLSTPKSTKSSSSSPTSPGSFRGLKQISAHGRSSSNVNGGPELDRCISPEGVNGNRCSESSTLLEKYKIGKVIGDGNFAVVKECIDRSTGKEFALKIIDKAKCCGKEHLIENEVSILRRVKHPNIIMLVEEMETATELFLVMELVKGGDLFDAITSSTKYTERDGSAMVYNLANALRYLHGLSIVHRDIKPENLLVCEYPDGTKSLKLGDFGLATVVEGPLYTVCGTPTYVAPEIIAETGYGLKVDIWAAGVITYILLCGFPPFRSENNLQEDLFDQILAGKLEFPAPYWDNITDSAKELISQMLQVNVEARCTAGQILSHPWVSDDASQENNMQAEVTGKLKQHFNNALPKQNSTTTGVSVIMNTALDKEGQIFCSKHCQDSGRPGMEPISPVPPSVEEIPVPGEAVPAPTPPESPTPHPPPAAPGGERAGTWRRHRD
Serine/threonine-protein kinase haspin (Homo sapiens), sequence (Q8TF76 whole entry): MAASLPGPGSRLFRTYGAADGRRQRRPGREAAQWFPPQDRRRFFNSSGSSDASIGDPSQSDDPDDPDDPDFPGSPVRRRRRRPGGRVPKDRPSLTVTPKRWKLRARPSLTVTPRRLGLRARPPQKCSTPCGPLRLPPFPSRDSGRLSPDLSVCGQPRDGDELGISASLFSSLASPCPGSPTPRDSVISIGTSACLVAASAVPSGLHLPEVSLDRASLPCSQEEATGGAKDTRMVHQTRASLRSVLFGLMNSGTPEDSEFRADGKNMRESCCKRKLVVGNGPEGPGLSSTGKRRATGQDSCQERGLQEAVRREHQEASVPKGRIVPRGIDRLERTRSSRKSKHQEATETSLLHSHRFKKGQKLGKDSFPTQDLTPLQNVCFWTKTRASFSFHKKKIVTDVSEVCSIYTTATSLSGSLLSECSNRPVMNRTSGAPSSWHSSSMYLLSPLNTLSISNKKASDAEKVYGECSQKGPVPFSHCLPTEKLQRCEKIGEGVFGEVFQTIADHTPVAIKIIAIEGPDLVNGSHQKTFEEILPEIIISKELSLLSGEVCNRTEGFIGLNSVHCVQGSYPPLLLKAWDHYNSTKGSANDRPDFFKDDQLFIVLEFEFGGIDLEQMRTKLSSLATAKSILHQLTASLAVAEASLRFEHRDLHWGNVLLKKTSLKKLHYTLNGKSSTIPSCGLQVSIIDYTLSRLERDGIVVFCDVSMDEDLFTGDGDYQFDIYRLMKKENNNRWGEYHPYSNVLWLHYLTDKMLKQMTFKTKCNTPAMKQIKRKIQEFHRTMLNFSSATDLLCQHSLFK
Casein kinase II subunit alpha (Homo sapiens), sequence (P68400 whole entry, looked up): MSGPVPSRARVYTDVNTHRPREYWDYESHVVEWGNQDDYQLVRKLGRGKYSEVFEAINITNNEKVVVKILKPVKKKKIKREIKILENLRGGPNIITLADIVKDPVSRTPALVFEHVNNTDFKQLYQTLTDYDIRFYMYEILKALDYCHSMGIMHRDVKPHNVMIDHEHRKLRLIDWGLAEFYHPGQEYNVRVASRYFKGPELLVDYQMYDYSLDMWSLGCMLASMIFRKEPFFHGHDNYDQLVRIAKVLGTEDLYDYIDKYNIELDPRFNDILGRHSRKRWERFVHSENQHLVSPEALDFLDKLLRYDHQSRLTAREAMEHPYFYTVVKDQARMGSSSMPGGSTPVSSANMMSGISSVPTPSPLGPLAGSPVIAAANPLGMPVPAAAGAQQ

As a reminder, the Cmax is the highest concentration seen after dosing. As usually defined, the half-life is the time in which the quantity being followed falls by half. A lower half-life goes with fast loss. Consider `CN1C[C@H](Nc2nc3cc[nH]c3c(=O)n2C)C[C@H](c2ccc3c(c2)OCCO3)C1`, for which the inhibition entry in [1], in [2], in data set [3], in [4], in data set [5] and in data set [6] was “inactive” throughout. The inhibition entry in data set [7], in [8], in [9], in data set [10], in data set [11] and in [12] was “inactive” in each case. Besides, the inhibition result in data set [13], in data set [14], in data set [16], in data set [17], in data set [20] and in data set [21] was “inactive” each time. The inhibition result in data set [22] and in data set [23] was “inactive” in each case. Further, the Cmax in data set [15] came to 1420 ng/mL. In [18], this compound gave a half-life of 1.51 h. The outcome in data set [19] was inactive.
